Legend:
Format in all cases: functional
Aspergillus fumigatus [1] = assay: Antifungal activity against Aspergillus fumigatus at a concentration of 2 mg/mL in MeOH; Zone: hazy diffused
In short: (§1)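 Standard agar-well diffusion on Sabouraud agar bioassay plates, seeded with C. albicans strain IV or A. fumigatus strain AF-1. Read-out is the inhibition zone produced around the well. Zone appearance is scored as hazy, very hazy, hazy diffused or very hazy diffused, and judged against the zone of the parent mulundocandin.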

Aspergillus fumigatus [2] = assay: Antifungal activity against Aspergillus fumigatus at a concentration of 5 mg/mL in MeOH; Zone: hazy diffused; in short: as §1
Candida albicans [3] = assay: Antifungal activity against Candida albicans at a concentration of 5 mg/mL in MeOH; in short: as §1
Candida albicans [4] = assay: Antifungal activity against Candida albicans at a concentration of 1 mg/mL in MeOH; in short: as §1
Aspergillus fumigatus [5] = assay: Antifungal activity against Aspergillus fumigatus at a concentration of 2 mg/mL in MeOH; Zone: very hazy; in short: as §1
Candida albicans [6] = assay: Antifungal activity against Candida albicans at an intraperitoneal dose of 20 mg/kg twice a day for 6 days in mice
In short: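 Swiss mice were infected with C. albicans and treated intraperitoneally at 20 mg/kg ×6, b.i.d. Kidneys were homogenized and the approximate CFU per gm kidney was counted. Comparator groups were the parent compound, fluconazole and untreated infected controls.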

Aspergillus fumigatus [7] = assay: Antifungal activity against Aspergillus fumigatus at a concentration of 1.1 mg/mL in MeOH; Zone: hazy diffused; in short: as §1
Candida albicans [8] = assay: Antifungal activity against Candida albicans at a concentration of 0.1 mg/mL in MeOH; in short: as §1
Candida albicans [9] = assay: Antifungal activity against Candida albicans at a concentration of 1.1 mg/mL in MeOH; in short: as §1
Aspergillus fumigatus [10] = assay: Antifungal activity against Aspergillus fumigatus at a concentration of 2 mg/mL in MeOH; Zone: very hazy diffused; in short: as §1
Candida albicans [11] = assay: Antifungal activity against Candida albicans at an intraperitoneal dose of 20 mg/kg twice a day for 6 days in mice in experiment 2
In short: (§2)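 Swiss mice infected with C. albicans; compounds given intraperitoneally at 20 mg/kg, ×6, b.i.d. Kidneys homogenized and colony-forming units counted per gram of kidney (approximate). Untreated infected control group included; fluconazole at the same dose used as standard.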

Candida albicans [12] = assay: Antifungal activity against Candida albicans at an intraperitoneal dose of 20 mg/kg twice a day for 6 days in mice in experiment 1; in short: as §2
Aspergillus fumigatus [13] = assay: Antifungal activity against Aspergillus fumigatus at a concentration of 5 mg/mL in MeOH; Zone: hazy; in short: as §1
Aspergillus fumigatus [14] = assay: Antifungal activity against Aspergillus fumigatus at a concentration of 2 mg/mL in MeOH; Zone: hazy; in short: as §1
Candida albicans [15] = assay: Antifungal activity against Candida albicans at a concentration of 2 mg/mL in MeOH; Zone: hazy; in short: as §1
Aspergillus fumigatus [16] = assay: Antifungal activity against Aspergillus fumigatus at a concentration of 5 mg/mL in MeOH; Zone: very hazy diffused; in short: as §1
Aspergillus fumigatus [17] = assay: Antifungal activity against Aspergillus fumigatus at a concentration of 2 mg/mL in MeOH; Zone: diffused; in short: as §1
Aspergillus fumigatus [18] = assay: Antifungal activity against Aspergillus fumigatus at a concentration of 1 mg/mL in MeOH; Zone: hazy; in short: as §1
Candida albicans [19] = assay: Antifungal activity against Candida albicans at a concentration of 1 mg/mL in MeOH; Zone: hazy; in short: as §1

SMILES | Zone size (Aspergillus fumigatus [1]) [mm] | Zone size (Aspergillus fumigatus [2]) [mm] | Zone size (Candida albicans [3]) [mm] | Zone size (Candida albicans [4]) [mm] | other results
CCC(C)CCCCCCCCCCC(=O)N[C@@H]1C[C@@H](O)CNC(=O)[C@@H]2[C@@H](O)[C@@H](C)CN2C(=O)[C@H](CO)NC(=O)[C@H]([C@@H](O)C(O)c2ccc(O)cc2)NC(=O)[C@@H]2C[C@@H](O)CN2C(=O)[C@H]([C@@H](C)O)NC1=O (some centres undefined) | 23 | 25 | 29 | 25 | 
CCC(C)CCCCCCCCCCC(=O)N[C@@H]1C[C@@H](O)[C@H](OCc2ccccc2)NC(=O)[C@@H]2[C@@H](O)[C@@H](C)CN2C(=O)C(CO)NC(=O)C([C@@H](O)Cc2ccc(O)cc2)NC(=O)[C@@H]2C[C@@H](O)CN2C(=O)C(C(C)O)NC1=O (some centres undefined) | 15 | 18 | 17 |  | 
CCC(C)CCCCCCCCCCC(=O)N[C@@H]1C[C@@H](O)C(c2ccc(OC)c(OC)c2)NC(=O)[C@@H]2[C@@H](O)[C@@H](C)CN2C(=O)C(CO)NC(=O)C([C@@H](O)[C@H](O)c2ccc(O)cc2)NC(=O)[C@@H]2C[C@@H](O)CN2C(=O)C(C(C)O)NC1=O (some centres undefined) | 30 | 32 | 29 | 24 | 
CCC(C)CCCCCCCCCCC(=O)N[C@@H]1C[C@@H](O)C(S(=O)(=O)CC(=O)OC)NC(=O)[C@@H]2[C@@H](O)[C@@H](C)CN2C(=O)C(CO)NC(=O)C([C@@H](O)[C@H](O)c2ccc(O)cc2)NC(=O)[C@@H]2C[C@@H](O)CN2C(=O)C(C(C)O)NC1=O (some centres undefined) |  | 29 | 26 | 20 | Zone size (Aspergillus fumigatus [5]): 24 mm
CCC(C)CCCCCCCCCCC(=O)N[C@@H]1C[C@@H](O)C(O)NC(=O)[C@@H]2[C@@H](O)[C@@H](C)CN2C(=O)[C@H](CO)NC(=O)[C@H]([C@@H](O)Cc2ccc(O)cc2)NC(=O)[C@@H]2C[C@@H](O)CN2C(=O)[C@H]([C@@H](C)O)NC1=O (some centres undefined) | 30 |  |  | 30 | Approximate colony formation unit (Candida albicans [6]): 180000000 (g kidney)-1
CCC(C)CCCCCCCCCCC(=O)N[C@@H]1C[C@@H](O)[C@H](O)NC(=O)[C@@H]2[C@@H](O)[C@@H](C)CN2C(=O)[C@H](CO)NC(=O)[C@H]([C@@H](O)[C@H](O)c2ccc(O)cc2)NC(=O)[C@@H]2C[C@@H](O)CN2C(=O)[C@H]([C@@H](C)O)NC1=O (some centres undefined) |  |  |  |  | Zone size (Aspergillus fumigatus [7]): 29 mm; Zone size (Candida albicans [8]): 24 mm; Zone size (Candida albicans [9]): 29 mm; Zone size (Aspergillus fumigatus [10]): 35 mm; Approximate colony formation unit (Candida albicans [11]): 12500000 (g kidney)-1; Approximate colony formation unit (Candida albicans [12]): 150000000 (g kidney)-1
CCC(C)CCCCCCCCCCC(=O)N[C@@H]1C[C@@H](O)C(OCc2ccccc2)NC(=O)[C@@H]2[C@@H](O)[C@@H](C)CN2C(=O)C(CO)NC(=O)C([C@@H](O)[C@H](O)c2ccc(O)cc2)NC(=O)[C@@H]2C[C@@H](O)CN2C(=O)C(C(C)O)NC1=O (some centres undefined) |  |  | 16 |  | Zone size (Aspergillus fumigatus [13]): 26 mm; Zone size (Aspergillus fumigatus [14]): 24 mm
CCC(C)CCCCCCCCCCC(=O)N[C@@H]1C[C@@H](O)C(CN)NC(=O)[C@@H]2[C@@H](O)[C@@H](C)CN2C(=O)C(CO)NC(=O)C([C@@H](O)[C@H](O)c2ccc(O)cc2)NC(=O)[C@@H]2C[C@@H](O)CN2C(=O)C(C(C)O)NC1=O (some centres undefined) | 23 | 25 | 25 | 22 | 
CCC(C)CCCCCCCCCCC(=O)N[C@@H]1C[C@H](O)C(C#N)NC(=O)[C@@H]2[C@@H](O)[C@@H](C)CN2C(=O)[C@H](CO)NC(=O)[C@H]([C@@H](O)[C@H](O)c2ccc(O)cc2)NC(=O)[C@@H]2C[C@@H](O)CN2C(=O)[C@H]([C@@H](C)O)NC1=O (some centres undefined) | 20 | 27 | 25 | 19 | 
OC(Cn1cncn1)(Cn1cncn1)c1ccc(F)cc1F [FLUCONAZOLE] |  |  |  |  | Approximate colony formation unit (Candida albicans [11]): 10000 (g kidney)-1; Approximate colony formation unit (Candida albicans [12]): 380000 (g kidney)-1
CCC(C)CCCCCCCCCCC(=O)N[C@@H]1C[C@@H](O)C(OC)NC(=O)[C@@H]2[C@@H](O)[C@@H](C)CN2C(=O)C(CO)NC(=O)C([C@@H](O)[C@H](O)c2ccc(O)cc2)NC(=O)[C@@H]2C[C@@H](O)CN2C(=O)C(C(C)O)NC1=O (some centres undefined) |  |  | 27 | 25 | Zone size (Aspergillus fumigatus [14]): 24 mm; Zone size (Candida albicans [15]): 26 mm; Zone size (Aspergillus fumigatus [16]): 35 mm; Zone size (Aspergillus fumigatus [17]): 37 mm
CCC(C)CCCCCCCCCCC(=O)N[C@@H]1C[C@@H](O)CNC(=O)[C@@H]2[C@@H](O)[C@@H](C)CN2C(=O)[C@H](CO)NC(=O)[C@H]([C@@H](O)Cc2ccc(O)cc2)NC(=O)[C@@H]2C[C@@H](O)CN2C(=O)[C@H]([C@@H](C)O)NC1=O (some centres undefined) | 30 | 35 | 38 |  | Zone size (Aspergillus fumigatus [18]): 25 mm; Zone size (Candida albicans [19]): 24 mm; Approximate colony formation unit (Candida albicans [6]): 7700000 (g kidney)-1

— ChEMBL document CHEMBL1147582, “Approaches towards the stabilization of hemiaminal function at ornithine unit of mulundocandin” (2004)
